What is called IC50 is the point on the concentration scale where inhibition reaches its midpoint. A low value points to greater potency in that assay.

Data set [1] is described as follows: Antiproliferative activity against MDR human HL60R cell line.
Data set [2] addresses Breakpoint cluster region protein/Tyrosine-protein kinase ABL1 (Homo sapiens, UniProt P00519+P11274). The data set is described as follows: Antiproliferative activity against human K562 cell line expressing Bcr-Abl. The gist of the method:
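Cell growth inhibition measured by counting cells with an automatic cell counter in sensitive HL60, MDR HL60R and Bcr-Abl-expressing K562 cells. IC50 is the concentration inhibiting 50% of cell growth.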

Each structure is given as a SMILES string.

Breakpoint cluster region protein/Tyrosine-protein kinase ABL1, sequence (P00519 whole entry): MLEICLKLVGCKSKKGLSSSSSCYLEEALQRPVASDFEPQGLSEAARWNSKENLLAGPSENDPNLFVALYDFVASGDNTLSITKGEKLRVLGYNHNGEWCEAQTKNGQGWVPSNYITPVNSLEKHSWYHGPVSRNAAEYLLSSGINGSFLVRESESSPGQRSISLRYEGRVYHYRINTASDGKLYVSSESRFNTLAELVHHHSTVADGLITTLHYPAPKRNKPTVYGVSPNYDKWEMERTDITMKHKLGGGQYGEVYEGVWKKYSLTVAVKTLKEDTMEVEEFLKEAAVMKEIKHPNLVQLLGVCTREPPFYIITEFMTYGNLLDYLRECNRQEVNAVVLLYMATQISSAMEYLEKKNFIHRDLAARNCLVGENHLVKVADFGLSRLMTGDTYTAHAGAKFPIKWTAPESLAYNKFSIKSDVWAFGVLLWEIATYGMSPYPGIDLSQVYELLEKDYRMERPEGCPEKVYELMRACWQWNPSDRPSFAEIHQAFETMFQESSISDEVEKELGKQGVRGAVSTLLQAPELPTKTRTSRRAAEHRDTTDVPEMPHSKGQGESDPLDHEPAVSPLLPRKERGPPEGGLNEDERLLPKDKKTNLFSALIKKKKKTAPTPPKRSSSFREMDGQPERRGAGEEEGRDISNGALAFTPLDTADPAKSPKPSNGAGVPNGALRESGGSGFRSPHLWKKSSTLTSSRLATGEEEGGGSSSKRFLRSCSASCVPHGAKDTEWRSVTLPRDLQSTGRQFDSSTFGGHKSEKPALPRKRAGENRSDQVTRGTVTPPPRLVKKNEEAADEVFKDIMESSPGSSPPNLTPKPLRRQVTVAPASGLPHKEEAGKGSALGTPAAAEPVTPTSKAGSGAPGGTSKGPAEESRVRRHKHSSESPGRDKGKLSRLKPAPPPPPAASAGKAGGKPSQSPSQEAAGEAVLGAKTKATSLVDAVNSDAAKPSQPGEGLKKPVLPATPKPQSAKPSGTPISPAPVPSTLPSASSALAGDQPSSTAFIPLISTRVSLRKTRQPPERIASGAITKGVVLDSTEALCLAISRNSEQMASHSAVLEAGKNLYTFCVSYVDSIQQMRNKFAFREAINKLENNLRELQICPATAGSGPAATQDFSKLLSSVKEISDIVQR
Breakpoint cluster region protein/Tyrosine-protein kinase ABL1, sequence (P11274 whole entry): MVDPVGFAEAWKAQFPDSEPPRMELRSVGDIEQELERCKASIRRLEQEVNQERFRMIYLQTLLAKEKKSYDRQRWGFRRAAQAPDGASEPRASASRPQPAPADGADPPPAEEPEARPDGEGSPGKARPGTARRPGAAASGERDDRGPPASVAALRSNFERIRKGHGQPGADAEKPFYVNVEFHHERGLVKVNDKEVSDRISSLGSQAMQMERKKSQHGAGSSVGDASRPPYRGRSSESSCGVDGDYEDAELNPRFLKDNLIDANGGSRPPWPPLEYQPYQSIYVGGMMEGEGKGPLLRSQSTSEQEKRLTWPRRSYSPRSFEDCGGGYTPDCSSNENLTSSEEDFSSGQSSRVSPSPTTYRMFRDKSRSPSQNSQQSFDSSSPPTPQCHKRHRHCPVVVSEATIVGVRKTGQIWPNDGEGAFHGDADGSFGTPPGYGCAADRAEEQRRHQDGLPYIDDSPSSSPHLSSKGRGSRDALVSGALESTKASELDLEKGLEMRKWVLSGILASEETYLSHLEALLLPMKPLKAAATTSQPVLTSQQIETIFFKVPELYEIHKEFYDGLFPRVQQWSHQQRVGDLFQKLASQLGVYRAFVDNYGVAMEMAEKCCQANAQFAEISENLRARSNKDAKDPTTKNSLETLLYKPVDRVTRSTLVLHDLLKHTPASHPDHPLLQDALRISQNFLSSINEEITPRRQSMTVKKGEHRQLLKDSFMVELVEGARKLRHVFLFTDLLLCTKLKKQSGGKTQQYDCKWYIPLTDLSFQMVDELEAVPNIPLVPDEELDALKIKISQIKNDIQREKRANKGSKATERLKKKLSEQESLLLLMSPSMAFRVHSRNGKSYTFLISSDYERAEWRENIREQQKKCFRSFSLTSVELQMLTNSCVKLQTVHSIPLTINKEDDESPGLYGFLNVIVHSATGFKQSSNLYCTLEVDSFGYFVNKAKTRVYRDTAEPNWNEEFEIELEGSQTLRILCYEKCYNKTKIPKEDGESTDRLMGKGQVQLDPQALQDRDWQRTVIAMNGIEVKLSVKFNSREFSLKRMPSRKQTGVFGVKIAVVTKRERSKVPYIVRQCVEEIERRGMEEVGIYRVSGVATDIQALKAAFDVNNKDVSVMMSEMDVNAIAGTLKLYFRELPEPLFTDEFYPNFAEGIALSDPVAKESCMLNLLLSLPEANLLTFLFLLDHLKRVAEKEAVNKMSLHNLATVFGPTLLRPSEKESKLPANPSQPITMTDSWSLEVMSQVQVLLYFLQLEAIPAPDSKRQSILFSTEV

Turning to `COc1ccc(-c2ccc(-c3cc(OC)cc(OC)c3)cc2)cc1` [4,3'',5''-trimethoxy-[1,1';4',1'']-terphenyl], the half-inhibitory concentration (IC50) in data set [1] and in data set [2] was above 100 µM throughout.

For `COc1ccc(-c2cccc(-c3cc(OC)cc(OC)c3)c2)cc1` [4,3'',5''-trimethoxy-[1,1';3',1'']-terphenyl], the IC50 in data set [1] came out at 80 µM; in data set [2], 10 µM.

Compound `COc1cc(/C=C/c2cc(Cl)ccc2O)cc(OC)c1` [4-chloro-2-[(E)-2-(3,5-dimethoxy-phenyl)-vinyl]-phenol] returned an IC50 in data set [2] of 16 µM.

Regarding `COc1cc(OC)cc(-c2ccccc2-c2ccc(O)cc2)c1` [3'',5''-dimethoxy-[1,1';2',1'']-terphenyl-4-ol], the concentration for half-maximal inhibition (IC50) in data set [1] worked out at 28 µM; in data set [2], 14 µM.

In turn, `COc1ccc(-c2ccccc2-c2cc(OC)cc(OC)c2)cc1` [4,3'',5''-trimethoxy-[1,1';2',1'']-terphenyl] gave an IC50 in data set [2] of 6 µM.

With `Oc1ccc(/C=C/c2cc(O)cc(O)c2)cc1` [5-[(E)-2-(4-hydroxyphenyl)ethenyl]benzene-1,3-diol], the concentration for half-maximal inhibition (IC50) came out at 60 µM in data set [1] and 28 µM in data set [2].

Regarding `COc1cc(/C=C/c2cc(C(C)(C)C)c(O)c(C(C)(C)C)c2)cc(OC)c1` [2,6-di-tert-butyl-4-[(E)-2-(3,5-dimethoxy-phenyl)-vinyl]-phenol], in data set [2], the IC50 was above 100 µM.

For `Oc1ccc(-c2cccc(-c3cc(O)cc(O)c3)c2)cc1` [[1,1';3',1'']-terphenyl-4,3'',5''-triol], the 50% inhibitory concentration (IC50) was 58 µM in data set [1] and 20 µM in data set [2].

On to `COc1cc(/C=C/c2cccc(OC)c2O)cc(OC)c1` [2-[(E)-2-(3,5-dimethoxyphenyl)vinyl]-6-methoxyphenol], for which, in data set [2], half-maximal inhibition (IC50) required 8 µM.

As for `Oc1cc(O)cc(-c2ccc3cc(O)ccc3c2)c1` [5-(6-hydroxy-naphtalen-2-yl)-benzene-1,3-diol], half-maximal inhibition in data set [2] (IC50) was put at 20 µM.

For the compound `COc1cc(/C=C/c2ccc(O)cc2)cc(OC)c1` [4-[2-(3,5-Dimethoxy-phenyl)-vinyl]-phenol], the IC50 in data set [1] was determined as 42 µM; in data set [2], 10 µM.

Turning to `COc1cc(/C=C/c2cc(OC)c(O)c(OC)c2)cc(OC)c1` [4-[(E)-2-(3,5-dimethoxy-phenyl)-vinyl]-2,6-dimethoxy-phenol], the half-inhibitory concentration (IC50) is above 100 µM in data set [1] and 23 µM in data set [2].

Consider `COc1ccc(/C=C/c2cc(OC)cc(OC)c2)cc1`, for which the IC50 in data set [2] is 10 µM.

Turning to `COc1cc(OC)cc(-c2cccc(-c3ccc(O)cc3)c2)c1` [3'',5''-dimethoxy-[1,1';3',1'']-terphenyl-4-ol], the IC50 in data set [1] is 20 µM; in data set [2], 14 µM.

`COc1cc(/C=C/c2ccccc2O)cc(OC)c1` [2-[(E)-2-(3,5-dimethoxy-phenyl)-vinyl]-phenol]: the figures for the concentration for half-maximal inhibition (IC50) in data set [1] and in data set [2] were 68 µM and 24 µM, respectively.

`Oc1ccc(-c2ccc(-c3cc(O)cc(O)c3)cc2)cc1` [[1,1';4',1'']-terphenyl-4,3'',5''-triol]: the half-inhibitory concentration (IC50) in data set [1] came out at 23 µM; in data set [2], 20 µM.

In the case of `COc1cc(OC)cc(-c2ccc(-c3ccc(O)cc3)cc2)c1` [3'',5''-dimethoxy-[1,1';4,1'']-terphenyl-4-ol], the 50% inhibitory concentration (IC50) in data set [1] worked out at 23 µM; in data set [2], 35 µM.

Turning to `COc1cc(OC)cc(-c2ccc3cc(O)ccc3c2)c1` [6-(3,5-dimethoxy-phenyl)-naphthalen-2-ol], the IC50 came out at 16 µM in data set [1] and 42 µM in data set [2].

Consider `Oc1ccc(-c2ccccc2-c2cc(O)cc(O)c2)cc1` [[1,1';2',1'']-terphenyl-4,3'',5''-triol], for which the half-maximal inhibitory concentration (IC50) came out at 12 µM in data set [1] and 8 µM in data set [2].

Take `COc1cc(/C=C/c2cccc(O)c2)cc(OC)c1` [3-[(E)-2-(3,5-Dimethoxy-phenyl)-vinyl]-phenol]: the IC50 in data set [1] was above 100 µM; in data set [2], 26 µM.

For the compound `COc1cc(OC)cc(-c2ccc3cc(OC)ccc3c2)c1` [2-(3,5-Dimethoxy-phenyl)-6-methoxy-naphthalene], the IC50 in data set [1] and in data set [2] was above 100 µM in each case.

For the origin of these results see BindingDB's records for doi:10.1021/jm060253o (University of Bologna, 2006).
